In the array DNA melting data of Ke et al. (doi:10.1101/2024.01.08.574731) one finds folding enthalpy and Tm data, which are given here for 37 sequences.

A short description of series [1]: folding enthalpy; higher = less favourable; fluorescence melt of hairpins on a sequencing array, two-state fit. As to conditions: sodium 0.088 M. Put shortly: (§1)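 Hairpins were imaged by Cy3 fluorescence on a sequenced MiSeq flow cell with annealed Cy3 and quencher oligos, in 50 mM Na-HEPES pH 8.0, 25 mM NaCl, in 2.5 °C steps up to 60 °C. Bootstrapped two-state fits of normalised signals gave melting temperature and folding enthalpy. Four replicates were combined by inverse variance, and fitted temperatures were raised by 9.35 °C to match UV melts.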

Series [2] in a line: melting temperature; fluorescence melt of hairpins on a sequencing array, two-state fit, raised by 9.35 °C to match UV melts. Conditions: sodium 0.088 M. In outline: as §1

Take GATCAAATCTTTGATC ((((((....)))))): in series [1], the folding enthalpy was -30.3 kcal/mol. Also, the Tm in series [2] turned out to be 47.7 °C.

In the case of GATCCCGGGCGGGATC ((((((....)))))), the folding enthalpy in series [1] is -40.1 kcal/mol. Moreover, the Tm in series [2] worked out at 61.1 °C.

Regarding GTTCCCGAAAGGGGAAAC ((((((....)))..))), the folding enthalpy in series [1] was -11.8 kcal/mol. Further, in series [2], the Tm turned out to be 37.2 °C.

Regarding GGATCACCGAAAGGTTCC (((..(((....)))))), in series [1], the folding enthalpy is -13.1 kcal/mol. Also, the Tm in series [2] was 30.3 °C.

Take GTATACGAAAGTATCTAC ((((((....)))..))): the folding enthalpy in series [1] is -18.6 kcal/mol. For the same sequence, the Tm in series [2] came to 32.5 °C.

On to GATCTGTTCCAGATC ((((((...)))))), for which the folding enthalpy in series [1] was -30.4 kcal/mol. The Tm in series [2] was 50.7 °C.

Turning to GCCACTGGAAACAGTGAC (.(((((....))))).), in series [1], the folding enthalpy is -18.9 kcal/mol. Besides, the Tm in series [2] was determined as 46.3 °C.

Consider GCGGGTGTCCGC ((((....)))), for which the folding enthalpy in series [1] was -22.8 kcal/mol. Besides, in series [2], the Tm was found to be 58.2 °C.

On to GATCTAACCCTAGATC ((((((....)))))), for which the folding enthalpy in series [1] was -31.1 kcal/mol. For the same sequence, in series [2], the Tm was 37.5 °C.

For the sequence GATCGACATTTCGATC ((((((....)))))), in series [1], the folding enthalpy is -38.6 kcal/mol. Further, the Tm in series [2] came to 50.8 °C.

On to GATCCGGGACCGGATC ((((((....)))))), for which the folding enthalpy in series [1] is -44.4 kcal/mol. Further, the Tm in series [2] came out at 65.4 °C.

With GCAGTGGGAAACCGCTGC ((((.((....)).)))), the folding enthalpy in series [1] is -49.4 kcal/mol. Moreover, in series [2], the Tm was found to be 62.1 °C.

For the sequence GATCCAGTGATGGATC ((((((....)))))), the folding enthalpy in series [1] is -35.2 kcal/mol. In addition, the Tm in series [2] was 56.6 °C.

As for GCCAGGCGAAAGCATTGC ((.(.((....)).).)), the folding enthalpy in series [1] was -13.1 kcal/mol. Moreover, the Tm in series [2] is 35.7 °C.

For the sequence GAAAACCGAAAGGTGTTC (((.(((....))).))), the folding enthalpy in series [1] was -19.9 kcal/mol. The Tm in series [2] stood at 44.9 °C.

For the sequence GCATGGCGAAAGCGCTGC (((..((....))..))), in series [1], the folding enthalpy was -18.6 kcal/mol. Moreover, the Tm in series [2] came to 51.6 °C.

On to GTTCACGAAAGTGGAAAC ((((((....)))..))), for which the folding enthalpy in series [1] is -13.4 kcal/mol. The Tm in series [2] was found to be 30.9 °C.

With GATCCCTTAGGGGATC ((((((....)))))), the folding enthalpy in series [1] was -43.7 kcal/mol. Moreover, the Tm in series [2] was found to be 61.3 °C.

GCTTGTGGAAACACAAAC (.(((((....))))).): the folding enthalpy in series [1] was -13.8 kcal/mol. Moreover, the Tm in series [2] came to 36.3 °C.

Take GATCACATCGTGATC ((((((...)))))): in series [1], the folding enthalpy was -41 kcal/mol. Further, in series [2], the Tm is 58.3 °C.

Take GTCGACGGAAACATCGAC (((((.(....).))))): the folding enthalpy in series [1] is -39.8 kcal/mol. The Tm in series [2] stood at 46.3 °C.

As for GATCCCAGTGGGATC ((((((...)))))), the folding enthalpy in series [1] is -40.6 kcal/mol. For the same sequence, the Tm in series [2] amounted to 60.8 °C.

As to GCACTCGAAAGAGATGC ((((((....))).))), the folding enthalpy in series [1] is -29.4 kcal/mol. The Tm in series [2] was 49.4 °C.

For the sequence GCGTTCAAACGC ((((....)))), the folding enthalpy in series [1] is -24.5 kcal/mol. In addition, the Tm in series [2] came to 53.1 °C.

As for GCAGTCGAAAGACGATGC ((((((....)))..))), the folding enthalpy in series [1] was -18 kcal/mol. For the same sequence, in series [2], the Tm was 46.5 °C.

For GGTTGCCGAAAGGCTACC (((.(((....))).))), in series [1], the folding enthalpy was -29.6 kcal/mol. Also, the Tm in series [2] was 61.8 °C.

Take GGCTCCGAAAGGATCGCC ((((((....)))..))): in series [1], the folding enthalpy was -21.7 kcal/mol. Further, the Tm in series [2] amounted to 47.2 °C.

In the case of GTGGACGAAAGTCCCAC ((((((....))).))), the folding enthalpy in series [1] is -12.1 kcal/mol. Besides, the Tm in series [2] stood at 48.8 °C.

For GCGATTGGAAACGATTGC ((.((.(....).)).)), the folding enthalpy in series [1] was -26.7 kcal/mol. Besides, the Tm in series [2] turned out to be 36.4 °C.

For the sequence GGGTTTCGAAAGAACCC (((.(((....)))))), the folding enthalpy in series [1] is -38 kcal/mol. The Tm in series [2] is 51.2 °C.

For the sequence GATCTAGGACTAGATC ((((((....)))))), the folding enthalpy in series [1] was -39.7 kcal/mol. In addition, the Tm in series [2] amounted to 47.4 °C.

In the case of GATCGTGTCGACGATC ((((((....)))))), the folding enthalpy in series [1] is -33.9 kcal/mol. Moreover, the Tm in series [2] stood at 60.3 °C.

In the case of GACGTTGGAAACAACACC (..((((....))))..), the folding enthalpy in series [1] is -9.55 kcal/mol. Moreover, the Tm in series [2] worked out at 25.2 °C.

As to GTGAGCGAAAGCTCTCAC ((((((....)))..))), the folding enthalpy in series [1] was -10 kcal/mol. Besides, the Tm in series [2] is 40.6 °C.

As for GATACCGCGAAAGCGATC (((..(((....)))))), the folding enthalpy in series [1] is -7.65 kcal/mol. For the same sequence, the Tm in series [2] amounted to 23 °C.

As for GCTTGCGAAAGCATAGC ((((((....))).))), the folding enthalpy in series [1] was -18.9 kcal/mol. In addition, the Tm in series [2] came out at 55.3 °C.

In the case of GATCCCCATGGGGATC ((((((....)))))), in series [1], the folding enthalpy was -39.7 kcal/mol. The Tm in series [2] was found to be 67.7 °C.
